# T1: Arylacetamide deacetylase (Homo sapiens, UniProt P22760)
# T1 sequence (P22760 whole entry): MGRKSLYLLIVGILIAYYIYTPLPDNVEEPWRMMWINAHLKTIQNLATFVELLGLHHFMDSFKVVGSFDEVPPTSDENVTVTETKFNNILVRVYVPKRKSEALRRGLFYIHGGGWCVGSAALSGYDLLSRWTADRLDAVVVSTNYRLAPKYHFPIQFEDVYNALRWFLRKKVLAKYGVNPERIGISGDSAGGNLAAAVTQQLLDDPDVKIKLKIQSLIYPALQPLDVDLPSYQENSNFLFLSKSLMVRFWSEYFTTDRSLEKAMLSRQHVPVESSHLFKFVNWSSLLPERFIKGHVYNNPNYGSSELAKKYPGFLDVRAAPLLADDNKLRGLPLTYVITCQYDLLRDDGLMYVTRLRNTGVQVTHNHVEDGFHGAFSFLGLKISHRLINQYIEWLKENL
# T2: Arylacetamide deacetylase (Rattus norvegicus, UniProt Q9QZH8)
# T2 sequence (Q9QZH8 whole entry): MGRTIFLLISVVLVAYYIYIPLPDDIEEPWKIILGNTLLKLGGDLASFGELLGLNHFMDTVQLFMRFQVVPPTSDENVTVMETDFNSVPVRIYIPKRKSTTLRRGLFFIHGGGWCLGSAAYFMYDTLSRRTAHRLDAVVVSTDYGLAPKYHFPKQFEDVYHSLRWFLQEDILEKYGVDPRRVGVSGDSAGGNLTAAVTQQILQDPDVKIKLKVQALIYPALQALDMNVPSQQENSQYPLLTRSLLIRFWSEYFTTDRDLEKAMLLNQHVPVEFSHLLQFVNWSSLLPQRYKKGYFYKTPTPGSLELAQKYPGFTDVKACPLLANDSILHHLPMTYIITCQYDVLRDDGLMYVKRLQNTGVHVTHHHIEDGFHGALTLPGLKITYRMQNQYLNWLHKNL
# T3: Arylacetamide deacetylase (Mus musculus, UniProt Q99PG0)
# T3 sequence (Q99PG0 whole entry): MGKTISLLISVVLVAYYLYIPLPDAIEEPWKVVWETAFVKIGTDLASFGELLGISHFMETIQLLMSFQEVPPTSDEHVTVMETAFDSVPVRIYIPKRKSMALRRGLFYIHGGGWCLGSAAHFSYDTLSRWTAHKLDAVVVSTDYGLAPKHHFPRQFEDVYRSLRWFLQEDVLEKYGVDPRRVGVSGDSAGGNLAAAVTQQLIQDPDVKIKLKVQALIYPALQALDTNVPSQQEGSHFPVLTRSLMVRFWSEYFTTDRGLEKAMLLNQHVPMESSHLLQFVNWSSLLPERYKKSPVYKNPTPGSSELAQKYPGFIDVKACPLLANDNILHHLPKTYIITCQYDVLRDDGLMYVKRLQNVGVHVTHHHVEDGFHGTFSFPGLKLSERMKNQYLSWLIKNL
# B1: Arylacetamide deacetylase (Homo sapiens) (protein)
# chain: T1 sequence (P22760 whole entry)
# B2: Arylacetamide deacetylase (Rattus norvegicus) (protein)
# chain: T2 sequence (Q9QZH8 whole entry)
# B3: Arylacetamide deacetylase (Mus musculus) (protein)
# chain: T3 sequence (Q99PG0 whole entry)
# Tests used:
# [1] = biological target: T1, Arylacetamide deacetylase; assay: Inhibition of AADAC in human liver microsome
# [2] = Intrinsic clearance in human Liver microsome at 0.05 to 1 mM; type: ADME; conditions: liver microsomes, read-out: CLH
# [3] = Intrinsic clearance in human jejunum microsome at 0.05 to 1 mM; type: ADME; conditions: jejunum microsomes
# [4] = Intrinsic clearance in mouse Liver microsome at 0.05 to 1 mM; type: ADME; conditions: liver microsomes, read-out: CLH
# [5] = biological target: T1, Arylacetamide deacetylase; assay: Inhibition of AADAC in human jejunum microsome
# Procedure, shortened: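 Flutamide hydrolysis to FLU-1 by pooled human jejunum (n = 10) or single-donor human renal microsomes at 0.4 mg/ml in 100 mM potassium phosphate (pH 7.4). Flutamide was 0.005–0.75 mM (jejunum) or 0.025–0.75 mM (kidney). Kinetics were fitted to the substrate inhibition equation, combined with Michaelis-Menten for jejunum. Triplicate determinations.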
# [6] = biological target: T1, Arylacetamide deacetylase; assay: Inhibition of human recombinant AADAC
# [7] = biological target: T2, Arylacetamide deacetylase; assay: Ratio Vmax to Km in rat recombinant AADAC; type: ADME
# [8] = Intrinsic clearance in human lung microsome at 0.05 to 4 mM; type: ADME; conditions: microsomes, 4000 µM
# Procedure, shortened: (§1)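 Phenacetin hydrolysis by tissue microsomes: 0.05–4 mM phenacetin with 0.4 mg/ml microsomal protein in 100 mM potassium phosphate (pH 7.4). p-Phenetidine formation was read within its linear time range. CLint was Vmax/Km, or the initial slope of velocity vs substrate when Km was high. Triplicate determinations. Human liver pooled (n=50), jejunum pooled (n=10), kidney and lung single donors.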
# [9] = Intrinsic clearance in rat jejunum microsome at 0.05 to 4 mM; type: ADME; conditions: jejunum microsomes
# [10] = biological target: T1, Arylacetamide deacetylase; assay: Ratio Vmax to Km in human recombinant AADAC; type: ADME
# [11] = Intrinsic clearance in human kidney microsome at 0.05 to 4 mM; type: ADME; conditions: microsomes, 4000 µM; procedure, shortened: as §1
# [12] = Intrinsic clearance in mouse jejunum microsome at 0.05 to 4 mM; type: ADME; conditions: jejunum microsomes
# [13] = Intrinsic clearance in rat kidney microsome at 0.05 to 4 mM; type: ADME; conditions: kidney microsomes; procedure, shortened: as §1
# [14] = Intrinsic clearance in human jejunum microsome at 0.05 to 4 mM; type: ADME; conditions: jejunum microsomes; procedure, shortened: as §1
# Liver microsome = assay: Intrinsic clearance in human Liver microsome at 0.05 to 4 mM; type: ADME; conditions: microsomes, 4000 µM; procedure, shortened: as §1
# [15] = Intrinsic clearance in mouse kidney microsome at 0.05 to 4 mM; type: ADME; conditions: kidney microsomes; procedure, shortened: as §1
# [16] = Intrinsic clearance in rat Liver microsome at 0.05 to 4 mM; type: ADME; conditions: liver microsomes, read-out: CLH; procedure, shortened: as §1
# [17] = Intrinsic clearance in mouse Liver microsome at 0.05 to 4 mM; type: ADME; conditions: liver microsomes, read-out: CLH; procedure, shortened: as §1
# [18] = Intrinsic clearance in rat lung microsome at 0.05 to 4 mM; type: ADME; conditions: lung microsomes
# [19] = biological target: T3, Arylacetamide deacetylase; assay: Ratio Vmax to Km in mouse recombinant AADAC; type: ADME
# [20] = substrate: CCOc1ccc(NC(C)=O)cc1; assay: Activity of AADAC in human lung microsome; type: ADME
# Procedure, shortened: (§2)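 Hydrolase activity of tissue microsomes in 0.2 ml mixtures of 100 mM potassium phosphate (pH 7.4). Microsomal protein: 0.4 mg/ml for flutamide (0.025–0.75 mM) and phenacetin (0.05–4 mM); 0.5 mg/ml for rifampicin (0.005–1 mM). Products measured were FLU-1, p-phenetidine and 25-deacetylrifampicin, within linear ranges. Three independent experiments.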
# [21] = substrate: CCOc1ccc(NC(C)=O)cc1; assay: (§3) Activity of AADAC in human jejunum microsome; type: ADME; procedure, shortened: as §2
# [22] = substrate: CO[C@H]1/C=C/O[C@@]2(C)Oc3c(C)c(O)c4c(O)c(c(/C=N/N5CCN(C)CC5)c(O)c4c3C2=O)NC(=O)/C(C)=C\C=C\[C@H](C)[C@H](O)[C@@H](C)[C@@H](O)[C@@H](C)[C@H](OC(C)=O)[C@@H]1C; assay: as §3; type: ADME; procedure, shortened: as §2
# [23] = substrate: CCOc1ccc(NC(C)=O)cc1; assay: (§4) Activity of AADAC in human liver microsome; type: ADME; procedure, shortened: as §2
# [24] = substrate: CO[C@H]1/C=C/O[C@@]2(C)Oc3c(C)c(O)c4c(O)c(c(/C=N/N5CCN(C)CC5)c(O)c4c3C2=O)NC(=O)/C(C)=C\C=C\[C@H](C)[C@H](O)[C@@H](C)[C@@H](O)[C@@H](C)[C@H](OC(C)=O)[C@@H]1C; assay: as §4; type: ADME; procedure, shortened: as §2
# [25] = substrate: CCOc1ccc(NC(C)=O)cc1; assay: (§5) Activity of human recombinant AADAC; type: ADME
# Procedure, shortened: (§6)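 Sf21 insect cells were infected with baculovirus carrying intact human, rat or mouse AADAC, harvested after 7 days, and homogenized by freeze-thaw. Homogenate was incubated in 100 mM potassium phosphate (pH 7.4). Flutamide (0.025–0.75 mM) used 0.4 mg/ml; phenacetin (0.05–4 mM) used 0.4 mg/ml for human and 0.2 mg/ml for rat or mouse; rifampicin (0.005–1 mM) used 0.5 mg/ml. Activity was normalized to immunoblot-derived AADAC expression units. Triplicate determinations.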
# [26] = substrate: CO[C@H]1/C=C/O[C@@]2(C)Oc3c(C)c(O)c4c(O)c(c(/C=N/N5CCN(C)CC5)c(O)c4c3C2=O)NC(=O)/C(C)=C\C=C\[C@H](C)[C@H](O)[C@@H](C)[C@@H](O)[C@@H](C)[C@H](OC(C)=O)[C@@H]1C; assay: as §5; type: ADME; procedure, shortened: as §6
# [27] = substrate: CCOc1ccc(NC(C)=O)cc1; assay: Activity of AADAC in human kidney microsome; type: ADME; procedure, shortened: as §2
# [28] = substrate: CCOc1ccc(NC(C)=O)cc1; assay: Activity of rat recombinant AADAC; type: ADME; procedure, shortened: as §6
# [29] = substrate: CCOc1ccc(NC(C)=O)cc1; assay: Activity of AADAC in rat kidney microsome; type: ADME; procedure, shortened: as §2
# [30] = substrate: CCOc1ccc(NC(C)=O)cc1; assay: Activity of AADAC in rat jejunum microsome; type: ADME; procedure, shortened: as §2
# [31] = substrate: CCOc1ccc(NC(C)=O)cc1; assay: Activity of AADAC in rat liver microsome; type: ADME; procedure, shortened: as §2
# [32] = substrate: CCOc1ccc(NC(C)=O)cc1; assay: Activity of AADAC in rat lung microsome; type: ADME; procedure, shortened: as §2
# [33] = substrate: CCOc1ccc(NC(C)=O)cc1; assay: Activity of AADAC in mouse kidney microsome; type: ADME; procedure, shortened: as §2
# [34] = substrate: CCOc1ccc(NC(C)=O)cc1; assay: Activity of AADAC in mouse liver microsome; type: ADME; procedure, shortened: as §2
# [35] = substrate: CCOc1ccc(NC(C)=O)cc1; assay: Activity of AADAC in mouse jejunum microsome; type: ADME; procedure, shortened: as §2
# [36] = substrate: CCOc1ccc(NC(C)=O)cc1; assay: Activity of mouse recombinant AADAC; type: ADME; procedure, shortened: as §6
# [37] = substrate: CCOc1ccc(NC(C)=O)cc1; assay: Activity of AADAC in mouse lung microsome; type: ADME; procedure, shortened: as §2
molecule,measurement,setting,value
CO[C@H]1/C=C/O[C@@]2(C)Oc3c(C)c(O)c4c(O)c(c(/C=N/N5CCN(C)CC5)c(O)c4c3C2=O)NC(=O)/C(C)=C\C=C\[C@H](C)[C@H](O)[C@@H](C)[C@@H](O)[C@@H](C)[C@H](OC(C)=O)[C@@H]1C [RIFAMPIN],Ki,[1],200 µM
same,microsomal CLint at up to 1000 µM,[2],0.7 µL/min/mg
same,microsomal CLint at up to 1000 µM,[3],0.7 µL/min/mg
same,microsomal CLint at up to 1000 µM,[4],0.2 µL/min/mg
same,Ki,[5],700 µM
same,Ki,[6],300 µM
CCOc1ccc(NC(C)=O)cc1 [PHENACETIN],Vmax/Km,[7],2.2 uL/min/U
same,CL,[8],0.4 µL/min/mg
same,microsomal CLint at up to 4000 µM,[9],0.1 µL/min/mg
same,Vmax/Km,[10],3.5 uL/min/U
same,CL,[11],0.2 µL/min/mg
same,microsomal CLint at up to 4000 µM,[12],0.1 µL/min/mg
same,microsomal CLint at up to 4000 µM,[13],0.1 µL/min/mg
same,microsomal CLint at up to 4000 µM,[14],4 µL/min/mg
same,CLH,Liver microsome,1.1 µL/min/mg
same,microsomal CLint at up to 4000 µM,[15],0.4 µL/min/mg
same,microsomal CLint at up to 4000 µM,[16],0.2 µL/min/mg
same,microsomal CLint at up to 4000 µM,[17],1.3 µL/min/mg
same,microsomal CLint at up to 4000 µM,[18],0.1 µL/min/mg
same,Vmax/Km,[19],5.7 uL/min/U
B1,Km,[20],7.4 mM
same,Vmax,[20],0.0008 µmol/min/mg
same,Km,[21],2.5 mM
same,Vmax,[21],0.01 µmol/min/mg
same,Km,[22],0.3 mM
same,Vmax,[22],0.000212 µmol/min/mg
same,Km,[23],3.3 mM
same,Vmax,[23],0.0036 µmol/min/mg
same,Km,[24],0.4 mM
same,Vmax,[24],0.000273 µmol/min/mg
same,Km,[25],1.8 mM
same,Km,[26],0.2 mM
same,Km,[27],2.3 mM
same,Vmax,[27],0.0004 µmol/min/mg
B2,Km,[28],5.8 mM
same,Km,[29],9.3 mM
same,Vmax,[29],0.0006 µmol/min/mg
same,Km,[30],4.6 mM
same,Vmax,[30],0.0003 µmol/min/mg
same,Km,[31],29.8 mM
same,Vmax,[31],0.0059 µmol/min/mg
same,Km,[32],5.3 mM
same,Vmax,[32],0.0001 µmol/min/mg
B3,Km,[33],7.1 mM
same,Vmax,[33],0.0029 µmol/min/mg
same,Km,[34],9.8 mM
same,Vmax,[34],0.0171 µmol/min/mg
same,Km,[35],11.2 mM
same,Vmax,[35],0.0014 µmol/min/mg
same,Km,[36],1.6 mM
same,Km,[37],2.9 mM
same,Vmax,[37],0.0001 µmol/min/mg

# Reference: ChEMBL document CHEMBL3526129, “Species differences in tissue distribution and enzyme activities of arylacetamide deacetylase in human, rat, and mouse” (Drug Metab Dispos, 2012)
